Reference: publication PMC10922102 (Cell chemical biology, 2023)

What was measured:
HBL-1 cells [1] = experiment: Targeted metabolomics; format: cell-based, human; conditions: folate-replete media, 0.1 or 0.5 μM, 24 h
Procedure, shortened: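 HBL-1 cells were expanded in RPMI 1640 with 1 mM HEPES, 100 U/mL penicillin, 100 µg/mL streptomycin and 10% FBS at 37 °C, 5% CO2. Metabolites were eluted by LC-MS/MS gradient. Buffer A was acetonitrile and Buffer B was 5% acetonitrile with 20 mM ammonium acetate, pH 9.0. The gradient started at 85% A and fell to 50% A by 17 min.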

HBL-1 cells [2] = conditions: human, 72 h
in vitro = conditions: human
cellular DHFR = target: T1, cellular DHFR (Homo sapiens, UniProt P00374); experiment: Label-free quantitative proteomics of HBL-1 cells; format: cell-based; conditions: 1 μM, 24 h
T1 sequence (P00374 1-187): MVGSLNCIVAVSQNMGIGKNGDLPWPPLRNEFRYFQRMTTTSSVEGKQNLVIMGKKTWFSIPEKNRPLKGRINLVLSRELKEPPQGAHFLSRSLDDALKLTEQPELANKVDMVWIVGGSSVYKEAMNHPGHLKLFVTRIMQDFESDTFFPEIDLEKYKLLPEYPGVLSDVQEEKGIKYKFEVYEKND

DHFR = target: T2, DHFR (Homo sapiens, UniProt P00374); experiment: Western blot analysis of cellular DHFR; format: cell-based
T2 sequence (P00374 1-187): T1 sequence (P00374 1-187)

[3] = system: MTX resistant (MTX^R) HBL-1 cells; experiment: Cell viability of MTX resistant; format: cell-based, human
DHFR-HiBiT = target: T3, DHFR-HiBiT (Homo sapiens, UniProt P00374); experiment: DHFR HiBiT assay; format: cell-based; conditions: for Degradation potency (pDC50): DHFR-HiBiT, 24 h, 30°C, mean ±SD, three independent experiments, ND = not determined (inactive); for Emax: HBL1, read-out: Assay max response (%)
T3 sequence (P00374 1-187): T1 sequence (P00374 1-187)

HBL-1 cells [4] = experiment: Folate cytotoxicity dependence; format: cell-based, human
[5] = target: T4, recombinant human DHFR•NADPH complex (Homo sapiens, UniProt P00374); experiment: Fluorescence polarization; format: binding
T4 sequence (P00374 1-187): T1 sequence (P00374 1-187)

HEK-293 cells = experiment: Live-cell imaging of cell growth; format: cell-based, human; conditions: live-cell imaging over 120 h
MOLT-4 cells = experiment: CellTiter-Glo cytotoxicity in MOLT-4 cells; format: cell-based, human
HBL-1 cells [6] = experiment: cells; conditions: Homo sapiens, HBL1, read-out: EC50 in MTX-sensitive HBL-1 cells
[7] = system: MTX sensitive (MTX^S) HBL-1 cells; experiment: Cell viability of MTX sensitive; format: cell-based; conditions: Homo sapiens, HBL1, read-out: EC50, cell viability

Structure (SMILES): COC(=O)[C@H](CCC(=O)NCCCCCCCCNc1cccc2c1C(=O)N(C1CCC(=O)NC1=O)C2=O)NC(=O)c1ccc(N(C)Cc2cnc3nc(N)nc(N)c3n2)cc1 (stereo partly drawn) [VSTX-ME, 9, Methyl N2-(4-(((2,4-diaminopteridin-6-yl)methyl)(methyl)amino)benzoyl)-N5-(8-((2-(2,6-dioxopiperidin-3-yl)-1,3-dioxoisoindolin-4-yl)amino)octyl)-L-glutaminate]
- cellular dUMP levels (HBL-1 cells [1]): only a modest increase
- purine nucleotides ATP and GTP relative to untreated control (HBL-1 cells [1]): decreased
- Cytotoxicity efficacy (viability, %CTG) (HBL-1 cells [2]): −26.8 ±22.7%
- EC50 at 72 h (in vitro): 5750 nM
- change of cellular DHFR by proteomics (cellular DHFR): significant degradation of cellular DHFR
- DHFR level by western blot (DHFR; 24 h, HBL-1, HEK-293, Jurkat, MOLT-4, DND-41, TALL-5 cells): consistently able to degrade DHFR across this cell panel at sub-micromolar concentrations
- DHFR degradation by western blot in MTX^R cells (DHFR; MTX^R HBL-1 cells): remained capable of degrading DHFR in the MTX^R cells
- effect on cell viability between parental (MTX^S) and MTX^R HBL-1 cell lines [3]: unchanged
- Degradation potency (pDC50) (DHFR-HiBiT; HBL-1 cells): 7.56 ±0.29
- Emax (DHFR-HiBiT): -71.9 ± 2.1%
- time of maximum DHFR-HiBiT depletion (DHFR-HiBiT; HBL-1 cells, time course 5 to 72 h): 24 h

Structure (SMILES): CN(Cc1cnc2nc(N)nc(N)c2n1)c1ccc(C(=O)NC(CCC(=O)O)C(=O)NCCCCCCCCNc2cccc3c2C(=O)N(C2CCC(=O)NC2=O)C3=O)cc1 (centres unmarked) [VSTX-αE3L, 8, 4-(4-(((2,4-diaminopteridin-6-yl)methyl)(methyl)amino)benzamido)-5-((8-((2-(2,6-dioxopiperidin-3-yl)-1,3-dioxoisoindolin-4-yl)amino)octyl)amino)-5-oxopentanoic acid]
- Cytotoxicity efficacy (viability, %CTG) (HBL-1 cells [2]): −2.0 ±16.2%
- cytotoxicity in folic acid-free, replete and rescue conditions (HBL-1 cells [4]): showed no cytotoxicity
- Emax (DHFR-HiBiT): 21.2 ± 2.5%
- change of cellular DHFR-HiBiT level (DHFR-HiBiT; HBL-1 cells): did not lead to appreciable changes in DHFR-HiBiT concentration
- IC50 [5]: 7240 nM

Structure (SMILES): CN1C(=O)CCC(N2C(=O)c3cccc(NCCCCCCCCNC(=O)CC[C@H](NC(=O)c4ccc(N(C)Cc5cnc6nc(N)nc(N)c6n5)cc4)C(=O)O)c3C2=O)C1=O (stereo partly drawn) [VSTX-IE3L, 7, N2-(4-(((2,4-diaminopteridin-6-yl)methyl)(methyl)amino)benzoyl)-N5-(8-((2-(1-methyl-2,6-dioxopiperidin-3-yl)-1,3-dioxoisoindolin-4-yl)amino)octyl)-L-glutamine]
- Cytotoxicity efficacy (viability, %CTG) (HBL-1 cells [2]): 6.2 ±4.4%
- cytotoxicity in folic acid-free, replete and rescue conditions (HBL-1 cells [4]): did not exhibit appreciable toxicity in any of the conditions
- Emax (DHFR-HiBiT): 39.3 ± 6.6%
- change of cellular DHFR-HiBiT level (DHFR-HiBiT; HBL-1 cells): increase in cellular DHFR-HiBiT
- IC50 [5]: 25.1 nM

Structure (SMILES): CN(Cc1cnc2nc(N)nc(N)c2n1)c1ccc(C(=O)N[C@@H](CC(F)C(=O)O)C(=O)O)cc1 (stereo partly drawn) [FMTX, 2, (2S)-2-(4-(((2,4-diaminopteridin-6-yl)methyl)(methyl)amino)benzamido)-4-fluoropentanedioic acid, reference compound]
- Cytotoxicity efficacy (viability, %CTG) (HBL-1 cells [2]): −65.7 ±5.7%
- EC50 at 72 h (in vitro): 1050 nM
- Emax (DHFR-HiBiT): 53.9 ± 5.2%
- effect on cellular confluence (HEK-293 cells): reduced cellular confluence beginning after 48 h of treatment
- IC50 [5]: 93.3 nM

Structure (SMILES): CN(Cc1cnc2nc(N)nc(N)c2n1)c1ccc(C(=O)N[C@@H](CCC(=O)NCCOCCOCCOCCNC(=O)COc2cccc3c2C(=O)N(C2CCC(=O)NC2=O)C3=O)C(=O)O)cc1 (stereo partly drawn) [Compound 3, (19S)-19-(4-(((2,4-diaminopteridin-6-yl)methyl)(methyl)amino)benzamido)-1-((2-(2,6-dioxopiperidin-3-yl)-1,3-dioxoisoindolin-4-yl)oxy)-2,16-dioxo-6,9,12-trioxa-3,15-diazaicosan-20-oic acid]
- CTG cytotoxicity compared to PROTAC 4 (MOLT-4 cells): more cytotoxic than PROTAC 4 by an order of magnitude
- Cytotoxicity efficacy (viability, %CTG) (HBL-1 cells [2]): −72.1 ±7.9%
- cytotoxicity compared to PROTAC 4 (HBL-1 cells [2]): an order of magnitude improvement in cytotoxicity when compared to PROTAC 4
- EC50 at 72 h (in vitro): 2820 nM
- DHFR concentration in the HiBiT assay, % of DMSO control (DHFR-HiBiT; 24 h treatment, HBL-1 cells): ~ 40%
- Degradation potency (pDC50) (DHFR-HiBiT; HBL-1 cells): 6.27 ±0.21
- Emax (DHFR-HiBiT): -40.6 ± 1.8%
- IC50 [5]: 43.7 nM

Structure (SMILES): CN(Cc1cnc2nc(N)nc(N)c2n1)c1ccc(C(=O)N[C@@H](CCC(=O)NCCCCCCCCNc2cccc3c2C(=O)N(C2CCC(=O)NC2=O)C3=O)C(=O)O)cc1 (stereo partly drawn) [Versortrexate (VSTX), 6, N2-(4-(((2,4-diaminopteridin-6-yl)methyl)(methyl)amino)benzoyl)-N5-(8-((2-(2,6-dioxopiperidin −3-yl)-1,3-dioxoisoindolin-4-yl)amino)octyl)-L-glutamine]
- Cytotoxicity efficacy (viability, %CTG) (HBL-1 cells [2]): −45.7 ±26.9%
- EC50 at 72 h (in vitro): 21400 nM
- Degradation potency (pDC50) (DHFR-HiBiT; HBL-1 cells): 6.43 ±0.18
- Emax (DHFR-HiBiT): -70.1 ± 0.4%
- IC50 [5]: 85.1 nM

Structure (SMILES): CN(Cc1cnc2nc(N)nc(N)c2n1)c1ccc(C(=O)N[C@@H](CCC(=O)O)C(=O)O)cc1 [MTX, 1, Methotrexate, reference compound]
- cellular dUMP levels (HBL-1 cells [1]): significant increase in dUMP levels
- Cytotoxicity efficacy (viability, %CTG) (HBL-1 cells [2]): −68.7 ±5.7%
- EC50 at 72 h (in vitro): 61.7 nM
- EC50 (HBL-1 cells [6]): < 100 nM
- increase of cytotoxicity in folate-depleted vs. folate-containing media (HBL-1 cells [4]): < 2 fold
- EC50 ([3]; Homo sapiens, HBL1, 240 h, read-out: EC50, cell viability): 4640 nM
- effect on cellular confluence (HEK-293 cells): reduced cellular confluence beginning after 48 h of treatment
- EC50 [7]: 45.2 nM
